Measured values collected from several papers.
Target: Dual specificity tyrosine-phosphorylation-regulated kinase 2 (DYRK2, Homo sapiens, UniProt Q92630)
Sequence (Q92630 1-601, as in one of the studies): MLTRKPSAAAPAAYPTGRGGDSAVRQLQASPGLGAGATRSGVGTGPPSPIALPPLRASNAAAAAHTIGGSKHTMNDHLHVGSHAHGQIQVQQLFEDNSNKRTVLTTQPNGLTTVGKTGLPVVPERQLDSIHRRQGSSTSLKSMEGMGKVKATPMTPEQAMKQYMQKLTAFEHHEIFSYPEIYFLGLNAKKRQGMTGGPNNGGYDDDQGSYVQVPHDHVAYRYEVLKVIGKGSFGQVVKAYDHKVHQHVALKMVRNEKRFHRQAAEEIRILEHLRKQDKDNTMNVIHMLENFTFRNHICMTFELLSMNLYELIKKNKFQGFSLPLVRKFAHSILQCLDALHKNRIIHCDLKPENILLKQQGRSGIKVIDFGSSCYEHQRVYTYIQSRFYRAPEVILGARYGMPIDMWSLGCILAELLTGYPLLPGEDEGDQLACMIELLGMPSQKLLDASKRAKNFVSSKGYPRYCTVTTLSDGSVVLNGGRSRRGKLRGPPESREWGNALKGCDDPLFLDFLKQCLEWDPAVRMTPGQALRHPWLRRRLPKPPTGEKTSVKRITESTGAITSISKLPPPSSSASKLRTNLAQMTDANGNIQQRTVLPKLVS

| SMILES | assay | conditions | quantity | value |
| --- | --- | --- | --- | --- |
| O=C(NCCCC1CCCCC1)c1ccc(CNC(=O)c2cnn(-c3ccccc3)c2C(F)(F)F)cc1 | cell-free assay, competition with immobilised ligand | 0.1 µM | remaining binding | 100% |
| FC(F)(F)Oc1cccc(-c2cnc3ccc(-c4ccncc4)nn23)c1 | enzyme activity, inhibitor, radiometric | 1 µM | activity vs control | 52% |
| CC/C(=N\NC(=O)NCc1cccc(O)c1)c1ccc(O)c(C)c1O | enzyme activity, inhibitor | 0.1 µM | inhibition | -0.2% |
| Cn1cncc1C1=CN(c2ncnc3[nH]cnc23)CCS1 | enzyme activity, inhibitor, radiometric | 2 µM | inhibition | 91.2% |
| O=C1NC(=O)c2cc(Nc3ccc(F)cc3)c(Nc3ccc(F)cc3)cc21 | cell-free assay | 0.5 µM | remaining signal | 89.1% |
| NS(=O)(=O)c1cc(NC(=O)Cc2ccccc2)ccc1Oc1cccc(Cl)c1 | cell-free assay, competition with immobilised ligand | 1 µM | remaining binding | 100% |
| COc1cccc(Nc2nc3cc(C(=O)O)ccc3c3cnccc23)c1 | enzyme activity, inhibitor, radiometric | 1 µM | remaining activity | 14% |
| CN(C)CC#Cc1ccc(OCCCc2sc(N3CCc4cccc(C(=O)Nc5nc6ccccc6s5)c4C3)nc2C(=O)O)c(F)c1 | cell-free assay, competition with immobilised ligand | 1 µM | remaining binding | 100% |
| O=C(O)c1ccc2c(c1)nc(NCCc1cccc(F)c1)c1ncncc12 | enzyme activity, inhibitor, radiometric | 1 µM | remaining activity | 52% |
| Cc1ccc(Nc2nccc(N(C)c3ccc4c(C)n(C)nc4c3)n2)cc1S(N)(=O)=O | enzyme activity, inhibitor | 10 µM | inhibition | -3% |
| O=C(O)c1ccc2c(c1)nc(Nc1ccccc1)c1ncncc12 | enzyme activity, inhibitor, radiometric | 1 µM | remaining activity | 54% |
| Cc1nc(Cc2cccc(C(F)(F)F)c2)sc1-c1ccc(C(N)=O)nc1 | cell-free assay, competition with immobilised ligand | 1 µM | remaining binding | 90% |
| COc1ccc(COc2ccc(Cc3cnc(N)nc3N)cc2OC)cc1 | cell-free assay | 0.5 µM | remaining signal | 105% |
| CCCS(=O)(=O)Nc1ccc(F)c(C(=O)c2c[nH]c3ncc(-c4ccc(Cl)cc4)cc23)c1F | enzyme activity, inhibitor | 1 µM | inhibition | < 10% |
| Cc1ccc(NC(=O)c2ccc(C)c(C(F)(F)F)c2)cc1C#Cc1nn(C2CCC(O)CC2)c2ncnc(N)c12 (stereo not shown) | cell-free assay | 10 µM | remaining signal | 107% |
| O=C(O)c1ccc2c(c1)nc(Nc1ccccc1Cl)c1ncncc12 | enzyme activity, inhibitor, radiometric | 1 µM | remaining activity | 60% |
| O=C1Nc2ccc(Cl)cc2C1=Cc1cc(Cl)c(O)c(Cl)c1 | cell-free assay | 0.5 µM | remaining signal | 94% |
| O=C(O)c1cc(-c2ccc(C3CCNCC3)cc2)c2ccc(-c3ccc(C(F)(F)F)cc3)cc2c1 | cell-free assay, competition with immobilised ligand | 1 µM | remaining binding | 100% |
| O=C(O)c1ccc2c(c1)nc(Nc1cccc(F)c1)c1ncncc12 | enzyme activity, inhibitor, radiometric | 1 µM | remaining activity | 33% |
